Screens as filed in PubChem BioAssay.
SENP6 block: SENP6 protease inhibition | Q9GZR1 | Recombinant SENP6 catalytic domain, aminoluciferin luminescence | inhibition, % at 10 µM | 1.8% of 330,000 active | AID 2599;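 active = inhibition above about 50% at the single tested dose, limit read from the data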;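 also: plate controls were DMSO wells with enzyme for no effect and DMSO wells lacking enzyme for full effect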
Target sequence (Q9GZR1 628-1112 limits assumed): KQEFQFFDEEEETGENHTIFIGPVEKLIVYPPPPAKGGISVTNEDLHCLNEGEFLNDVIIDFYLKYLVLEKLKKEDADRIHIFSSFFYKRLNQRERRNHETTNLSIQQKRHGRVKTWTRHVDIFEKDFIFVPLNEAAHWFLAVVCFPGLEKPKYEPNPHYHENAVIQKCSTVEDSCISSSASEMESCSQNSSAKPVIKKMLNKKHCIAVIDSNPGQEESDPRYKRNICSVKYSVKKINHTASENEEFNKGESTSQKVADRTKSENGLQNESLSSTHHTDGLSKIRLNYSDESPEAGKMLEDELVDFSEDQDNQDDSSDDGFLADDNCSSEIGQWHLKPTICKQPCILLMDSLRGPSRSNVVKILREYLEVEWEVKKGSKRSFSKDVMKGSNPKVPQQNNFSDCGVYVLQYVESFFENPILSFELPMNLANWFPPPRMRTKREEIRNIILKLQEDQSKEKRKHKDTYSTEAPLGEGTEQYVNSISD
SENP7 inh: inhibitors of human SENP7 protease. Q9BQF6. recombinant SENP7, Z-RLRGG-aminoluciferin luminescence, 40 min. inhibition, % at 5 µM. 1.5% of 330,000 active;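 active = inhibition above about 50% at the single test dose, limit read from the data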;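 also: plate controls were DMSO with enzyme for no effect and no enzyme buffer wells for full effect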
SENP8 block-1: inhibitors of human SENP8 protease | purified SENP8, Z-RLRGG-aminoluciferin cleavage, luminescence | inhibition, % at 10 µM | 1.2% of 330,000 active | AID 2540; in the data active = inhibition above about 50%
Platelet DG rel: platelet dense granule release activity; human platelet-rich plasma, SFLLRN dense granule ATP release, luminescence; inhibition, %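 (compounds screened at 7.5 µM in platelet-rich plasma)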; 0.22% of 300,000 active;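 active = mean replicate score, as percent of positive control, at or above 50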
SENP1 inh: blocks the human SENP1 SUMO protease catalytic domain | recombinant SENP1 catalytic domain, CyPet-SUMO1-YPet FRET cleavage | AID 624204 | inhibition, % at 10 µM | 0.21% of 360,000 active | Q9P0U3;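 active = inhibition at least 30% at 10 µM, raw YFP signal under a set limit, fluorescence ratio 0.5 to 1.5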;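 also: 0% = enzyme with DMSO and 100% = no enzyme wells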
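Test system: human SENP1 catalytic domain; medium: Tris pH 8 buffer plus EDTA, NaCl, BME, BSA, NP40, catalase; incubation: 50 min reaction at room temperature; technique: FRET, CFP and YFP emission; controls: no-enzyme low control and enzyme-plus-DMSO high control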
SENP8 block-2: blocks human SENP8 cleavage of Nedd8 substrate. 0.64% of 360,000 active. Q96LD8. inhibition, % at 20 µM. recombinant SENP8, Nedd8 substrate fluorescence; in the data active = inhibition mostly above about 40%, no sharp cut-off; inactive = mostly below about 27%
SENP8 conf: confirmation of human SENP8 protease inhibitors; purified SENP8, Nedd8-AMC/pro-Nedd8 cleavage fluorescence, 30 min; shares compounds with SENP8 block-2; 15% of 1,400 active; inhibition, % at 25 µM; in the data active = inhibition mostly above about 39%, no sharp cut-off; inactive = mostly below about 34%
An asterisk follows results filed as active. In the library only some 2.6% were active in any assay of this set; here they are far more common.

Results for O=C(c1ccc(Cl)cc1)C1C2C(=O)N(c3ccccc3)C(=O)C2C2CCCN21 (stereo not given) ?
Platelet DG rel: 5; SENP1 inh: -19; SENP8 block-2: 15

What do the screens show for `CCN1/C(=C2/SC(=S)N(NC(C)=O)C2=O)Sc2ccc(OC)cc21`?
SENP6 block: -6; SENP7 inh: 10; SENP8 block-1: -12; Platelet DG rel: -4; SENP1 inh: -36; SENP8 block-2: 8

What do the screens show for `CC(=O)c1ccc(OCC(=O)N2CCN(S(=O)(=O)c3ccc(C)cc3C)CC2)cc1`?
SENP6 block: 6; SENP7 inh: 7; SENP8 block-1: 10; Platelet DG rel: 9; SENP1 inh: 1; SENP8 block-2: 4

What do the screens show for `COc1ccccc1/C=C/C=NC1C(=O)N(c2ccccc2)[N+](C)=C1C` (stereo not given)?
SENP6 block: -17; SENP7 inh: -4; SENP8 block-1: -4; Platelet DG rel: 14; SENP1 inh: 2; SENP8 block-2: 11

How did Cc1cc(C)nc(N2N=C(C(C)(C)C)CC2=O)n1 do in these assays?
SENP6 block: 8; SENP7 inh: -3; SENP8 block-1: 0; Platelet DG rel: -1; SENP1 inh: 1; SENP8 block-2: 63*; SENP8 conf: 76*

How did Cc1ccc(C(=O)N/N=C\c2ccncc2)s1 do in these assays?
SENP6 block: 15; SENP7 inh: 4; SENP8 block-1: 2; Platelet DG rel: 0; SENP1 inh: 0; SENP8 block-2: 6

How did CCC(C)[C@H](NC(=O)N1CC(=O)Nc2ccccc21)C(=O)N[C@H](Cc1ccccc1)C(=O)O (stereo not given in full) do in these assays?
SENP6 block: 0; SENP7 inh: -3; SENP8 block-1: -9; Platelet DG rel: 1; SENP1 inh: 2; SENP8 block-2: 41*; SENP8 conf: -4

Results for c1ccc(Nc2cc(Nc3ccccc3)[nH]n2)cc1 ?
SENP6 block: -19; SENP7 inh: 7; SENP8 block-1: -12; Platelet DG rel: 6; SENP1 inh: 2; SENP8 block-2: 55*; SENP8 conf: 40

How did CN(CC(=O)Nc1cccc(F)c1)CC(=O)Nc1ccc(Cl)cc1[N+](=O)[O-] do in these assays?
SENP6 block: 13; SENP7 inh: 10; SENP8 block-1: -2; Platelet DG rel: -2; SENP1 inh: 1; SENP8 block-2: 42*; SENP8 conf: 16

How did CCOC(=O)C1=C(O)C(=O)N(c2ccccc2)C1c1cccc([N+](=O)[O-])c1 (stereo not given) do in these assays?
SENP6 block: -22; SENP7 inh: -1; SENP8 block-1: 7; Platelet DG rel: -2; SENP1 inh: -3; SENP8 block-2: 40*; SENP8 conf: 27

How did O=C(O)c1ccc(Cl)c(S(=O)(=O)NCc2ccco2)c1 do in these assays?
SENP6 block: -10; SENP7 inh: 4; SENP8 block-1: -13; Platelet DG rel: 4; SENP1 inh: 2; SENP8 block-2: 43*; SENP8 conf: -8

What do the screens show for `COc1ccc(S(=O)(=O)NCc2ccncc2)cc1NC(=O)c1ccc(Cl)cc1`?
SENP6 block: 2; SENP7 inh: -4; SENP8 block-1: 10; Platelet DG rel: -1; SENP1 inh: -2; SENP8 block-2: 10

Results for O=C(COC(=O)c1ccc([N+](=O)[O-])o1)NCc1ccc(F)cc1 ?
SENP6 block: 6; SENP7 inh: 4; SENP8 block-1: -3; SENP1 inh: -2; SENP8 block-2: 43*; SENP8 conf: 78*

Results for CC(=O)Nc1ccc(N=c2cc([N+](=O)[O-])cc(Cl)n2O)cc1 ?
SENP6 block: 2; SENP7 inh: 18; SENP8 block-1: 16; Platelet DG rel: -3; SENP1 inh: -1; SENP8 block-2: 51*; SENP8 conf: 28

How did CC(=O)N1c2ccc(S(=O)(=O)N3CCC(C(=O)Nc4cccc(C)n4)CC3)cc2CC1C (stereo not given) do in these assays?
SENP6 block: 13; SENP7 inh: -5; SENP8 block-1: 0; Platelet DG rel: 2; SENP1 inh: 1; SENP8 block-2: 4

How did O=C(CN1CCN(Cc2ccccc2)CC1)N/N=C/c1ccccc1F do in these assays?
SENP6 block: -12; SENP7 inh: -4; SENP8 block-1: -2; Platelet DG rel: 4; SENP1 inh: -1; SENP8 block-2: 15

What do the screens show for `CC(C)N(C(=O)CSc1nn2c(=O)c(C(C)(C)C)nnc2s1)c1ccccc1`?
SENP6 block: -13; SENP7 inh: 0; SENP8 block-1: 0; Platelet DG rel: -1; SENP1 inh: 1; SENP8 block-2: 40*; SENP8 conf: 10

How did Cc1ccc(CN2CC(C(=O)O)CC2=O)cc1 (stereo not given) do in these assays?
SENP6 block: -3; SENP7 inh: 4; SENP8 block-1: 0; Platelet DG rel: 0; SENP1 inh: 4; SENP8 block-2: 40*; SENP8 conf: 21

How did Cc1cc(C)c(NC(=O)c2ccc(CN3CCc4ccccc4C3)cc2)c(C)c1 do in these assays?
SENP6 block: 11; SENP7 inh: 8; SENP8 block-1: -3; Platelet DG rel: -1; SENP1 inh: -2; SENP8 block-2: 45*; SENP8 conf: 19

How did CN(CC(=O)Nc1cccc(F)c1)CC(=O)Nc1cccc2ccccc12 do in these assays?
SENP6 block: 0; SENP7 inh: -12; SENP8 block-1: 6; SENP1 inh: 0; SENP8 block-2: 9

What do the screens show for `COc1ccc(Br)c(C(=O)OCC(=O)N2CCC(Cc3ccccc3)CC2)c1`?
SENP6 block: -3; SENP7 inh: -9; SENP8 block-1: -7; SENP1 inh: 0; SENP8 block-2: 42*; SENP8 conf: 7

How did O=C(Nc1c(-c2ccc(Cl)cc2)[nH][nH]c1=O)c1ccc(Br)cc1 do in these assays?
SENP1 inh: 0; SENP8 block-2: 43*; SENP8 conf: 25

Results for O=C1CCC2(CC1)NC(=O)N(c1ccccc1)N2 ?
SENP6 block: 3; SENP7 inh: 10; SENP8 block-1: 5; Platelet DG rel: -3; SENP1 inh: 1; SENP8 block-2: 37*; SENP8 conf: -7

Results for CSc1cccc(NC(=O)Nc2ccc(Cl)cc2)c1 ?
SENP6 block: -19; SENP7 inh: 0; SENP8 block-1: -1; Platelet DG rel: -5; SENP1 inh: 4; SENP8 block-2: 23
